Key:
[1] = biological target: Adenosine receptors; A1 & A3 (Homo sapiens) (UniProt P30542+P0DMS8); assay: Selectivity ratio of Ki for human adenosine A1 receptor expressed in CHO cells to Ki for human adenosine A3 receptor expressed in CHO cells; assay type: cell-based
[2] = test system: CHO; assay: Selectivity ratio of Ki for human adenosine A2A receptor expressed in CHO cells to Ki for human adenosine A3 receptor expressed in CHO cells; assay type: cell-based
[3] = test system: CHO; assay: Selectivity ratio of Ki for human adenosine A1 receptor expressed in CHO cells to Ki for human adenosine A2A receptor expressed in CHO cells; assay type: cell-based
[4] = biological target: T1, Adenosine receptor A1 (Homo sapiens, UniProt P30542); assay: Displacement of [3H]CCPA from human adenosine A1 receptor expressed in CHO cells; assay type: cell-based
T1 sequence (P30542 whole entry): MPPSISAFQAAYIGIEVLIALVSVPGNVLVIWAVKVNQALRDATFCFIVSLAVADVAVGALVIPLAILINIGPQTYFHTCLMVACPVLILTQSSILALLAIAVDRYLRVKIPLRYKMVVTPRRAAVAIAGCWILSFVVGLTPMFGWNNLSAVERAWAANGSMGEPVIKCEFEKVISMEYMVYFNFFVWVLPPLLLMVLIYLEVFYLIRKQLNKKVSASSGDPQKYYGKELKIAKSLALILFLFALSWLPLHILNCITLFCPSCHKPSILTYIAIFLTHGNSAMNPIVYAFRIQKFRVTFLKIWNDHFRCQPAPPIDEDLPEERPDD
How it was run: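 Stably transfected CHO cells were homogenised and spun at 1000g to remove nuclei and fragments. Membranes were then pelleted at 100 000g, resuspended in binding buffer, frozen in liquid nitrogen and stored. Radioligand was [³H]CCPA, with nonspecific binding defined by 1 mM theophylline.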

[5] = biological target: Adenosine receptor A2a (Homo sapiens, UniProt P29274); assay: Displacement of [3H]NECA from human adenosine A2A receptor expressed in CHO cells; assay type: cell-based
[6] = biological target: T2, Adenosine receptor A3 (Homo sapiens, UniProt P0DMS8); assay: Displacement of [3H]NECA from human adenosine A3 receptor expressed in CHO cells; assay type: cell-based
T2 sequence (P0DMS8 whole entry): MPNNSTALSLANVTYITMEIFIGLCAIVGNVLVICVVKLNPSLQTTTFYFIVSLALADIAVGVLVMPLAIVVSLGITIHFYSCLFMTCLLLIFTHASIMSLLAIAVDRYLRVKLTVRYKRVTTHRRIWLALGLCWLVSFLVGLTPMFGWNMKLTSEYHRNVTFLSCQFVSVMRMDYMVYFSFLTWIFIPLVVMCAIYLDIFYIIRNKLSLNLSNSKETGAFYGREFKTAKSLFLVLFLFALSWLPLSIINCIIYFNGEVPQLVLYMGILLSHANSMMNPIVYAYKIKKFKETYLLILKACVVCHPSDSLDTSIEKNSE
How it was run: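 Radioligand [³H]NECA was used on membranes from stably transfected CHO cells, prepared by a 1000g clearing spin then pelleting at 100 000g. Pellets were resuspended in binding buffer, frozen in liquid nitrogen and stored. Nonspecific binding was defined with 100 μM R-PIA.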

[7] = biological target: T3, Adenosine receptor A2b (Homo sapiens, UniProt P29275); assay: Antagonist activity at human adenosine A2B receptor expressed in CHO cells assessed as inhibition of NECA-stimulated adenylyl cyclase activity; assay type: functional, cell-based
T3 sequence (P29275 whole entry): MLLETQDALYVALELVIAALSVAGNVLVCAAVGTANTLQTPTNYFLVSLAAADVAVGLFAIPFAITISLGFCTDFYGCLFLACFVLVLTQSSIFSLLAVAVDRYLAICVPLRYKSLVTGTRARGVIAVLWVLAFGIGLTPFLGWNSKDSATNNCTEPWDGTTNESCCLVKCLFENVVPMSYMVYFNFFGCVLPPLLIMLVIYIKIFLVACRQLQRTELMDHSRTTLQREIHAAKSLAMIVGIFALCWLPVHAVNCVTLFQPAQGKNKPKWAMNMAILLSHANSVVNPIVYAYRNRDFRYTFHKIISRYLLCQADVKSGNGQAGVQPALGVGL
How it was run: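 Membranes from stably transfected CHO cells, made with a single high-speed centrifugation of the homogenate. Incubated 20 min with about 150 000 cpm [α-³²P]ATP, in a mixture without EGTA and NaCl. IC50 for concentration-dependent inhibition of NECA-stimulated adenylyl cyclase was fitted with the Hill equation and converted to Ki by Cheng–Prusoff.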

Sequence of Adenosine receptor A2a (P29274 whole entry): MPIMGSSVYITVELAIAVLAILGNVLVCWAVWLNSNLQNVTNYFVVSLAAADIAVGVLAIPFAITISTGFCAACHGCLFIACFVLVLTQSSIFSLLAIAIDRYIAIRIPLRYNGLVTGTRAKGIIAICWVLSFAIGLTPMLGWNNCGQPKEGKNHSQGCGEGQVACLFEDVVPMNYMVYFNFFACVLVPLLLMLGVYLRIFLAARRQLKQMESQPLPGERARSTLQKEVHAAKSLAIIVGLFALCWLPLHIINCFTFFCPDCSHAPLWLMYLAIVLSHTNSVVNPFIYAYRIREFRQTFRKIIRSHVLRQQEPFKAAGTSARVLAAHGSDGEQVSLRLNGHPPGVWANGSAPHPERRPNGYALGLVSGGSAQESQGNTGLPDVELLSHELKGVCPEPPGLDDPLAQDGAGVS

Row | SMILES | Ratio Ki [1] | Ratio Ki [2] | Ratio Ki [3] | Ki [4] [nM] | Ki [5] [nM] | Ki [6] [nM] | Ki [7] [µM]
1 | CCOC(=O)c1cnc(NCc2ccc(C(F)(F)F)cc2)n2nc(-c3ccco3)nc12 | 4.92 | 0.65 | 7.61 | 1590 | 209 | 323 | 2.04
2 | CCOC(=O)c1cnc(NC(c2ccccc2)c2ccccc2)n2nc(-c3ccco3)nc12 | 2.81 | 1.14 | 2.45 | 943 | 385 | 336 | > 30
3 | CCOC(=O)c1cnc(NOC)n2nc(-c3ccco3)nc12 | 5.47 | 0.18 | 31 | 6510 | 210 | 1190 | > 10
4 | CNC(=O)c1cnc(NCc2ccc(OC)c(OC)c2)n2nc(-c3ccco3)nc12 | 1.52 | 0.09 | 16.6 | 428 | 25.8 | 282 | 2.49
5 | O=C(O)c1cnc(NCc2ccc(F)cc2)n2nc(-c3ccco3)nc12 | > 7.14 | 0.46 | > 15.6 | > 100000 | 6390 | 14000 | > 30
6 | O=C(O)c1cnc(NCc2ccc(-c3ccccc3)cc2)n2nc(-c3ccco3)nc12 | 1.06 | > 3.53 | < 0.3 | 30100 | > 100000 | 28300 | > 30
7 | CCOC(=O)c1cnc(NC2CCCC2)n2nc(-c3ccco3)nc12 | 0.98 | 1.24 | 0.79 | 34.4 | 43.4 | 35 | 4.62
8 | CCOC(=O)c1cnc(NCCOC)n2nc(-c3ccco3)nc12 | 21.6 | 2.78 | 7.77 | 2270 | 292 | 105 | > 10
9 | CC(C)Nc1ncc(C(=O)O)c2nc(-c3ccco3)nn12 | 0.26 | 0.44 | 0.59 | 4490 | 7660 | 17500 | > 10
10 | CCOC(=O)c1cnc(NCc2ccccc2)n2nc(-c3ccco3)nc12 | 94 | 3.2 | 29.4 | 940 | 32 | 10 | 2.51
11 | CCOC(=O)c1cnc(N2CCOCC2)n2nc(-c3ccco3)nc12 | > 11.5 | 2.02 | > 5.68 | > 100000 | 17600 | 8700 | > 10
12 | O=C(Nc1ncc(C(=O)O)c2nc(-c3ccco3)nn12)NC1CCCCC1 | > 1.68 | 0.42 | > 4.05 | > 100000 | 24700 | 59400 | > 30
13 | O=C(O)c1cnc(NC2CCCC2)n2nc(-c3ccco3)nc12 | 0.21 | 2.11 | 0.1 | 3790 | 37300 | 17700 | > 10
14 | CCOC(=O)c1cnc(N2CCCC2)n2nc(-c3ccco3)nc12 | 18.7 | 12.2 | 1.53 | 15600 | 10200 | 836 | > 10
15 | CCOC(=O)c1cnc(NCc2ccc(OC)c(OC)c2)n2nc(-c3ccco3)nc12 | 8.14 | 3 | 2.71 | 315 | 116 | 38.7 | 13.3
16 | CCOC(=O)c1cnc(SC)n2nc(-c3ccco3)nc12 | 2.17 | 3.6 | 0.6 | 5720 | 9500 | 2640 | > 30
17 | O=C(O)c1cnc(NCc2ccccc2)n2nc(-c3ccco3)nc12 | 2.28 | 1.64 | 1.39 | 5090 | 3660 | 2230 | > 10
18 | Nc1ncc(C(=O)NCCc2ccccc2)c2nc(-c3ccco3)nn12 | 0.41 | 0.08 | 5.14 | 57.1 | 11.1 | 140 | 5.32
19 | CCOC(=O)c1cnc(N2CCCCC2)n2nc(-c3ccco3)nc12 | 5 | 4.62 | 1.08 | 8860 | 8180 | 1770 | > 10
20 | CCOC(=O)c1cnc(NCC2CCCCC2)n2nc(-c3ccco3)nc12 | 10.5 | 2.94 | 3.57 | 432 | 121 | 41.2 | > 10
21 | CCOC(=O)c1cnc(NC(C)C)n2nc(-c3ccco3)nc12 | 4.23 | 10.9 | 0.39 | 40 | 103 | 9.46 | 10
22 | CCOC(=O)c1cnc(NC2CCCCCC2)n2nc(-c3ccco3)nc12 | 0.72 | 0.73 | 0.98 | 231 | 235 | 321 | > 10
23 | O=C(O)c1cnc(NCc2ccc(C(F)(F)F)cc2)n2nc(-c3ccco3)nc12 | > 6.29 | 1.13 | > 5.55 | > 100000 | 18000 | 15900 | > 30
24 | O=C(Cc1ccccc1)Nc1ncc(C(=O)NCCc2ccccc2)c2nc(-c3ccco3)nn12 | 0.57 | 0.05 | 11.3 | 317 | 28.1 | 553 | > 30
25 | COc1ccc(CNc2ncc(C(=O)NCCc3ccccc3)c3nc(-c4ccco4)nn23)cc1OC | 4.39 | 0.74 | 5.9 | 385 | 65.2 | 87.7 | > 30
26 | CCOC(=O)c1cnc(N)n2nc(-c3ccco3)nc12 | 0.78 | 0.01 | 55.7 | 185 | 3.32 | 238 | 1.11
27 | O=C(O)c1cnc(NCC2CCCCC2)n2nc(-c3ccco3)nc12 | 0.17 | 2.14 | 0.08 | 2740 | 33900 | 15800 | > 10
28 | CCOC(=O)c1cnc(NCc2ccc(Cl)cc2)n2nc(-c3ccco3)nc12 | 15.2 | 1.29 | 11.8 | 866 | 73.2 | 56.8 | 1.63
29 | CCOC(=O)c1cnc(NC2CCCCC2)n2nc(-c3ccco3)nc12 | 1.08 | 0.45 | 2.39 | 141 | 58.9 | 131 | > 10

— ChEMBL document CHEMBL3351655, “Scaffold decoration at positions 5 and 8 of 1,2,4-triazolo[1,5-c]pyrimidines to explore the antagonist profiling on adenosine receptors: a preliminary structure-activity relationship study” (J Med Chem, 2014)
